Reference: ChEMBL document CHEMBL1132972, “Pyrrolidine inhibitors of human cytosolic phospholipase A(2)” (J Med Chem, 2000)

What was measured:
[1] = system: THP-1; assay: Inhibition of arachidonic acid production from THP-1 cells stimulated with A-23187 using cellular assay; assay type: functional, cell-based; details: Homo sapiens
Method in brief: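 DMSO-differentiated THP-1 cells (1.3% DMSO for 2 days in RPMI 1640/10% FCS), washed with PBS, held in Hanks' saline pH 7.6 plus 0.1% BSA. Preincubated with inhibitor 15 min at 37 °C, then stimulated with 3 µM calcium ionophore A23187 for 20 min at 37 °C. Arachidonic acid release measured; IC50, mean ± SD, n=3 independent determinations.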

[2] = molecular target: T1, Cytosolic phospholipase A2 (Homo sapiens, UniProt P47712); assay: Inhibition of Human cPLA2 alpha using Enzyme assay(PC/DOG assay)
T1 sequence (P47712 whole entry): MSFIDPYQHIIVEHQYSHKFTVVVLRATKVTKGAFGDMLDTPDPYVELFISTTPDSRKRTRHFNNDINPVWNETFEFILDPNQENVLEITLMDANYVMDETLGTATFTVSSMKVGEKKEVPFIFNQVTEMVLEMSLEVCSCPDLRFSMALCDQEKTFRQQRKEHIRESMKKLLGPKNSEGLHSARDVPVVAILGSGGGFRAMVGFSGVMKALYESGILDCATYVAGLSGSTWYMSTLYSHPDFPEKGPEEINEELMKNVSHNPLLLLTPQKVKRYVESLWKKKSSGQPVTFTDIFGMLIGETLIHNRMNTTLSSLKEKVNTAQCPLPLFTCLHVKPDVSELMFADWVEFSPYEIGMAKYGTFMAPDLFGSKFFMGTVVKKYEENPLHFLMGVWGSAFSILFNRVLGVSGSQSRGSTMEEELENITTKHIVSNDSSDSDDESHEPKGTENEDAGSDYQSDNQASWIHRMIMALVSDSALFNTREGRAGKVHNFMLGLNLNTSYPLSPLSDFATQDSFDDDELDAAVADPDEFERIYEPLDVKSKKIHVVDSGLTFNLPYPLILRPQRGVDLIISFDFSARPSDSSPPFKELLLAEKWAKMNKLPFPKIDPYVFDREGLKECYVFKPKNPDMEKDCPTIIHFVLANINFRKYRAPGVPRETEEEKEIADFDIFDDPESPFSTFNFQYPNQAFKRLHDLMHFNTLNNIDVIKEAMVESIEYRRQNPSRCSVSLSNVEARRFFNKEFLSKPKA

[3] = system: THP-1; assay: Effect of pyrrolidine derivatives on production of eicosanoids from THP-1 cells stimulated with A-23187 using cellular assay on PGE-2, LTC-4; assay type: functional, cell-based; details: Homo sapiens
Method in brief: (§1)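 THP-1 cells grown in RPMI 1640 with 10% FCS, differentiated with 1.3% DMSO for 2 days, PBS-washed, suspended in Hanks' saline pH 7.6 with 0.1% BSA. Inhibitor preincubation 15 min at 37 °C, then 3 µM A23187 for 20 min at 37 °C. Stopped on ice; supernatant LTC4 and PGE2 measured by radio immunoassay and enzyme immunoassay. IC50, mean ± SD of three independent determinations.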

[4] = system: THP-1; assay: Effect on production of eicosanoids from THP-1 cells stimulated with A-23187 using cellular assay on PGE-2, LTC-4; assay type: functional, cell-based; details: Homo sapiens; method in brief: as §1
[5] = system: THP-1; assay: Effect on production of eicosanoids from THP-1 cells stimulated with A-23187 using cellular assay on PGE-2; assay type: functional, cell-based; details: Homo sapiens; method in brief: as §1
[6] = system: THP-1; assay: Effect of pyrrolidine derivatives on production of eicosanoids from THP-1 cells stimulated with A-23187 using cellular assay on LTC-4; assay type: functional, cell-based; details: Homo sapiens; method in brief: as §1

SMILES | IC50 [1] | IC50 [2] | IC50 [3] | IC50 [4] | IC50 [5] | IC50 [6]
CC(C)CN(Cc1ccccc1-c1ccccc1)[C@@H]1C[C@@H](CNC(=O)c2ccc(/C=C3\SC(=O)NC3=O)cc2)N(C(=O)c2ccccc2C(=O)c2ccc(F)cc2F)C1 | 0.047 µM | 0.0062 µM |  |  |  | 
O=C1NC(=O)/C(=C/c2ccc(C(=O)NC[C@@H]3C[C@@H](OCc4ccccc4-c4ccccc4)CN3C(=O)c3ccccc3C(=O)c3ccc(F)cc3F)cc2)S1 | 0.23 µM | 0.049 µM |  |  |  | 
COc1ccc2c(c1)c(CC(=O)O)c(C)n2C(=O)c1ccc(Cl)cc1 [INDOMETHACIN] | > 10 µM |  | > 10 µM | 0.0036 µM |  | 
O=C1NC(=O)/C(=C/c2ccc(C(=O)NC[C@@H]3C[C@@H](OCc4ccccc4-c4ccccc4)CN3C(=O)c3cccc(C(=O)c4ccccc4)c3)cc2)S1 | 5.9 µM | > 10 µM |  |  |  | 
O=C1NC(=S)S/C1=C\c1ccc(C(=O)NC[C@@H]2C[C@@H](OCc3ccccc3-c3ccccc3)CN2C(=O)c2ccccc2C(=O)c2ccc(F)cc2)cc1 | 0.7 µM | 0.09 µM |  |  |  | 
O=C1NC(=S)S/C1=C\c1ccc(C(=O)NC[C@@H]2C[C@@H](Oc3ccccc3-c3ccccc3)CN2C(=O)c2ccccc2C(=O)c2ccc(F)cc2)cc1 | 0.66 µM | 0.083 µM |  |  |  | 
CC(C)Cc1cccc(-c2ccccc2C(C)C)c1O[C@@H]1C[C@@H](CNC(=O)c2ccc(/C=C3\SC(=O)NC3=O)cc2)N(C(=O)c2ccccc2C(=O)c2ccc(F)cc2)C1 | 0.092 µM | 0.0053 µM |  |  |  | 
CC(C)Cc1cccc(Br)c1O[C@@H]1C[C@@H](CNC(=O)c2ccc(/C=C3\SC(=O)NC3=O)cc2)N(C(=O)c2ccccc2C(=O)c2ccc(F)cc2)C1 | 0.3 µM | 0.038 µM |  |  |  | 
O=C1NC(=O)/C(=C/c2ccc(C(=O)NC[C@@H]3C[C@@H](OCc4ccccc4-c4ccccc4)CN3C(=O)c3ccccc3C(=O)c3ccc(F)cc3)cc2)S1 | 0.32 µM | 0.078 µM | 0.26 µM | 0.26 µM |  | 
CC(C)Cc1cccc(-c2ccccc2C(C)C)c1O[C@@H]1C[C@@H](CNC(=O)c2ccc(/C=C3\SC(=O)NC3=O)cc2)N(C(=O)c2ccccc2C(=O)c2ccc(F)cc2F)C1 | 0.055 µM | 0.0021 µM |  |  |  | 
O=C1NC(=O)/C(=C/c2ccc(C(=O)NC[C@@H]3C[C@@H](Oc4ccccc4-c4ccccc4)CN3C(=O)c3ccccc3C(=O)c3ccc(F)cc3)cc2)S1 | 0.31 µM |  |  |  | 0.21 µM | 
CC(C)CN(Cc1ccccc1-c1ccccc1)[C@@H]1C[C@@H](CNC(=O)/C=C/c2ccc(/C=C3\SC(=O)NC3=O)cc2)N(C(=O)c2ccccc2C(=O)c2ccc(F)cc2)C1 | 0.052 µM |  |  |  |  | 
O=C1NC(=O)/C(=C/c2ccc(C(=O)NC[C@@H]3C[C@@H](SCc4ccccc4-c4ccccc4)CN3C(=O)c3ccccc3C(=O)c3ccc(F)cc3)cc2)S1 | 0.25 µM |  |  |  |  | 
O=C1NC(=S)S/C1=C\c1ccc(C(=O)NC[C@@H]2C[C@@H](SCc3ccccc3-c3ccccc3)CN2C(=O)c2ccccc2C(=O)c2ccc(F)cc2)cc1 | 0.4 µM | 0.072 µM |  |  |  | 
O=C1NC(=O)/C(=C/c2ccc(C(=O)NC[C@@H]3C[C@@H](OCc4ccccc4-c4ccccc4)CN3C(=O)c3ccc(C(=O)c4ccccc4)cc3)cc2)S1 | 5.5 µM | > 10 µM |  |  |  | 
CC(C)CN(Cc1ccccc1-c1ccccc1)[C@@H]1C[C@@H](CNC(=O)/C=C/c2ccc(/C=C3\SC(=O)NC3=O)cc2)N(C(=O)c2ccccc2C(=O)c2ccc(F)cc2F)C1 | 0.022 µM |  | 0.013 µM | 0.031 µM |  | 
CC(C)Cc1cccc(Br)c1O[C@@H]1C[C@@H](CNC(=O)c2ccc(/C=C3\SC(=O)NC3=O)cc2)N(C(=O)c2ccccc2C(=O)c2ccc(F)cc2F)C1 | 0.22 µM | 0.022 µM |  |  |  | 
O=C1NC(=O)/C(=C/c2ccc(C(=O)NC[C@@H]3C[C@@H](OCc4ccccc4-c4ccccc4)CN3C(=O)c3ccccc3C(=O)c3ccccc3)cc2)S1 | 0.67 µM | 0.165 µM |  |  | 0.41 µM | 0.37 µM
CC(C)CN(Cc1ccccc1-c1ccccc1)[C@@H]1C[C@@H](CNC(=O)c2ccc(/C=C3\SC(=O)NC3=O)cc2)N(C(=O)c2ccccc2C(=O)c2ccc(F)cc2)C1 | 0.18 µM | 0.021 µM |  |  |  | 
